Assay outcomes deposited in PubChem BioAssay by The Scripps Research Institute Molecular Screening Center.
NS3 helicase inh: HCV NS3 helicase inhibition. 290,000 tested, 0.56% active. NS3 helicase DNA unwinding, Cy5 molecular beacon fluorescence. inhibition, % at 10.9 µM. AID 1800;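 active = inhibition above the mean of all tested compounds plus 3 SD, set per campaign, cut at about 35% in these data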;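 also: 0% = DMSO wells and 100% = thioflavine S control wells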
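System: HCV NS3 helicase fragment; control set: DMSO and thioflavine S; technique: Cy5 fluorescence at 0 and 60 min, beacon hairpin quenching; reagent: beacon DNA duplex substrate plus ATP; replicates: singlicate; schedule: 1 h reaction at 25 °C, ATP-initiated; medium: MOPS buffer pH 6.5 with MgCl2, DTT, Tween20, BSA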
IMP-1 inh-1: inhibitors of Pseudomonas aeruginosa IMP-1 metallo-beta-lactamase; purified IMP-1, nitrocefin hydrolysis, epi-absorbance fluorescence; inhibition, % at 5.6 µM; 290,000 tested, 0.45% active; AID 1556;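 active = inhibition above the mean plus 3 SD of all compounds in the same screening run, cut at about 4.5% in these data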;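 also: 0% = IMP-1 with DMSO and 100% = DMSO wells lacking enzyme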
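System: purified recombinant IMP-1 beta-lactamase. Medium: Zinc- and detergent-supplemented HEPES buffer, pH 7.1. Compound: one 5.6 µM dose […]. Schedule: 15 min preincubation plus 25 min reaction at 25 °C. Technique: Epi-absorbance fluorescence, 480 nm excitation, 530 nm emission.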
DNA FID counter: fluorescent intercalator displacement, NS3 helicase counter-screen | DNA fluorescent intercalator displacement, fluorescence | inhibition, % at 7.9 µM | 290,000 tested, 0.17% active; in the data active = inhibition above about 37%;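 also: 0% = vehicle and 100% = reference compound; higher means more ethidium bromide displaced from hairpin DNA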
VIM-2 inh: inhibitors of Pseudomonas aeruginosa VIM-2 metallo-beta-lactamase. purified VIM-2, nitrocefin hydrolysis, epi-absorbance fluorescence. inhibition, % at 5.6 µM. 290,000 tested, 0.89% active;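 active = inhibition above the mean of all tested compounds plus 3 SD, cutoff set per screening run, cut at about 7.5% in these data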;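 also: red hydrolysis product quenches plate fluorescence so inhibitors raise well fluorescence; 0% = enzyme with DMSO and 100% = DMSO without enzyme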
IMP-1 inh-2: selectivity counter-screen for VIM-2 inhibitors: IMP-1 metallo-beta-lactamase inhibitors; shares compounds with VIM-2 inh; purified IMP-1, nitrocefin hydrolysis, epi-absorbance fluorescence; inhibition, % at 5.6 µM; 1,300 tested, under 10 active; call rule not given here;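 also: 0% = enzyme with vehicle and 100% = vehicle without enzyme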
VIM-2 FRET ctr: counter-screen for VIM-2 inhibitors: epi-absorbance artifacts via FRET; shares compounds with VIM-2 inh; purified VIM-2, CCF2 FRET substrate hydrolysis; inhibition, % at 5.6 µM; 1,300 tested, 23% active; AID 1857;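 active = inhibition above the mean of all tested compounds plus 3 SD, cut at about 19% in these data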;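 also: 0% = VIM-2 plus DMSO and 100% = no enzyme wells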
TEM-1 counter: selectivity counter-screen for VIM-2 inhibitors: E. coli TEM-1 inhibitors; Purified TEM-1, nitrocefin hydrolysis, epi-absorbance fluorescence; 1,300 tested, 3% active; AID 1866; shares compounds with VIM-2 inh; inhibition, % at 5.6 µM;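 active = inhibition above that campaign's mean inhibition plus 3 SD, cut at about 0.46% in these data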;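 also: 0% = TEM-1 with DMSO and 100% = TEM-1 with 100 µM potassium clavulanate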
Target sequence (P62593 whole entry, looked up): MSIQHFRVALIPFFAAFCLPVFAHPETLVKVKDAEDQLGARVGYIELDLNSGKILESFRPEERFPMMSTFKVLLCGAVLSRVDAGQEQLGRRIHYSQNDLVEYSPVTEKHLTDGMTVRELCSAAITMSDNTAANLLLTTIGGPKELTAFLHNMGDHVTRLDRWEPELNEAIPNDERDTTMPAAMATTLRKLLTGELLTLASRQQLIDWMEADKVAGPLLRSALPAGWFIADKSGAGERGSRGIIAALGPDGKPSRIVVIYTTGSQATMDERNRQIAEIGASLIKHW
VIM-2 inh conf: confirmation of P. aeruginosa VIM-2 metallo-beta-lactamase inhibitors; shares compounds with VIM-2 inh; purified VIM-2, nitrocefin hydrolysis, epi-absorbance; 1,300 tested, 96% active; inhibition, % at 5.6 µM;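 active = inhibition of the VIM-2 beta-lactamase enzyme above about 11% from the earlier first-round screen, limit read from the data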;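 also: 0% = VIM-2 with DMSO and 100% = buffer wells without enzyme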
Active calls of the source: *; . = not tested or not shown. Only some compounds are listed: those with a hit (about 1.9% of all), similar ones and a draw of the others.

SMILES | NS3 helicase inh | IMP-1 inh-1 | DNA FID counter | VIM-2 inh | IMP-1 inh-2 | VIM-2 FRET ctr | TEM-1 counter | VIM-2 inh conf
CNC(=S)N1CCC(NC(=O)C(Cc2ccccc2)NC(C)=O)CC1 (configuration not stated) | 20 | -2 | 3 | -2 | . | . | . | .
Cc1nn2c(NCCCN(C)C)c3c(nc2c1-c1ccccc1)CCCC3 | -35 | -1 | 34 | 45* | -2 | 0 | -6 | 53*
Cc1ccc(C(=O)/C=C/c2ccc(-c3ccc(C)cc3)o2)cc1 | 24 | -1 | -8 | -1 | . | . | . | .
COc1ccccc1N1CC(C(=O)Nc2nnc(SCc3ccccn3)s2)CC1=O (configuration not stated) | -1 | -1 | -37 | -2 | . | . | . | .
CN1CCN(Cc2cc(=O)oc3cc4c(cc23)CCC4)CC1 | 11 | -3 | 12 | 18* | -4 | 1 | -6 | 30*
COc1cccc(-n2c(CCn3nc(C)c([N+](=O)[O-])c3C)n[nH]c2=S)c1 | -1 | -3 | -4 | 14* | -3 | 38* | -4 | 25*
Cn1c(=O)c2c(SCc3cccnc3)nc(C3CC3)nc2n(C)c1=O | -2 | -4 | -19 | 29* | -3 | -8 | -4 | 49*
O=C(NCc1ccco1)c1cccc(NS(=O)(=O)c2ccccc2F)c1 | -1 | -1 | 1 | -2 | . | . | . | .
OC(CNCC1COc2ccccc2O1)COc1ccccc1F (configuration not stated) | -11 | -1 | 5 | -2 | . | . | . | .
Cc1nc(NCCCn2ccnc2)c2oc3ccccc3c2n1 | -3 | 1 | 11 | 76* | -2 | -8 | -6 | 83*
COc1ccc(C(=O)Nc2ccc(N3CCN(C)CC3)cc2)cc1[N+](=O)[O-] | -1 | -4 | 15 | 34* | -3 | -1 | -7 | 60*
S=c1[nH]nc(-c2ccc(Br)cc2)n1-c1ccc2c(c1)OCCO2 | 2 | -5 | -26 | 1 | . | . | . | .
O=C(Cn1[nH]c(=O)c2ccccc2c1=O)NC1CCN(Cc2ccccc2)CC1 | 2 | -3 | 0 | 20* | -3 | -4 | -4 | 36*
COCCCn1c(SCC(=O)Nc2ccc(NC(C)=O)cc2)nc2sc3c(c2c1=O)CCC3 | 5 | -5 | -41 | -1 | . | . | . | .
O=C(O)c1ccc(NCCc2ccc(Cl)cc2)c([N+](=O)[O-])c1 | 26 | -4 | -16 | 0 | . | . | . | .
CC(C(=O)O)c1cccc(C(=O)c2ccccc2)c1 (configuration not stated) | 5 | -5 | -1 | 18* | -2 | 52* | -6 | 34*
Cn1c2ccccc2c(=O)c2cc(C#Cc3ccccn3)ccc21 | 12 | -3 | -8 | 14* | -2 | -8 | -5 | 17*
CCCc1cc(=O)oc2c(C)c(OCC(=O)N3CCC[C@@H]3C(=O)O)ccc12 | 15 | -4 | -32 | 23* | -2 | 41* | -5 | 24*
CCCCCCOc1ccc(N2C(=O)CC(SCCN)C2=O)cc1 (configuration not stated) | -65 | -4 | 9 | 15* | -2 | 6 | -6 | 5
Cc1nn2c(NCCCN(C)C)c3c(nc2c1-c1ccccc1)CCC3 | -26 | -3 | 29 | 14* | -3 | -5 | -7 | 37*
CC(NS(=O)(=O)c1ccc2c(c1)C(=O)c1cc(S(=O)(=O)NC(C)C(=O)O)ccc1-2)C(=O)O (configuration not stated) | -2 | -2 | 1 | 18* | -3 | 21* | -6 | 19*
CCC(=O)N1CCCC(C(=O)c2ccc(-c3ccccc3)cc2)C1 (configuration not stated) | -13 | -1 | -39 | -1 | . | . | . | .
Cc1ccc(-n2c(-c3cccc(C)c3)n[nH]c2=S)cc1 | -12 | -4 | -15 | 0 | . | . | . | .
Cc1ccc(-n2nc3c(=O)n(CC(=O)NCCC4=CCCCC4)nc(C)c3c2C)cc1 | 1 | -2 | -35 | -6 | . | . | . | .
O=C(NNC(=S)NC(=O)c1ccco1)c1ccc(F)cc1 | -1 | -1 | -5 | -2 | . | . | . | .
SMILES | NS3 helicase inh | IMP-1 inh-1 | DNA FID counter | VIM-2 inh | IMP-1 inh-2 | VIM-2 FRET ctr | TEM-1 counter | VIM-2 inh conf
CCOC(=O)c1cc2c(=O)n3cccc(C)c3nc2n(CCOC)c1=NC(=O)c1ccncc1 | 0 | -2 | 2 | -2 | . | . | . | .
CC(=O)C1=C(C)NC(SCC(=O)c2ccc(F)cc2)=C(C#N)C1c1ccco1 (configuration not stated) | 6 | -3 | -1 | -2 | . | . | . | .
Oc1ccccc1-c1n[nH]c(=S)n1Cc1ccccc1 | -8 | -3 | -12 | 13* | -4 | 26* | -9 | 15*
Cc1cc(C)c2nc(C)cc(N/N=C/c3ccc(O)cc3)c2c1 | -10 | -1 | 48* | 13* | -3 | -3 | -6 | 19*
COc1ccccc1C1/C(=C(\O)c2ccc3c(c2)OCCO3)C(=O)C(=O)N1Cc1cccnc1 (configuration not stated) | 8 | -2 | -57 | 4 | . | . | . | .
CN(CCO)c1ccc(-c2n[nH]c(=O)c3ccccc23)cc1[N+](=O)[O-] | 7 | -4 | -11 | 16* | -3 | -3 | -6 | 27*
O=C(COc1cccnc1[N+](=O)[O-])NCCc1ccccc1 | 3 | -2 | -12 | 0 | . | . | . | .
Cc1cccc(N2CCN(C(=O)c3ccc4c(c3)NC(=O)C(CSCc3ccc(F)cc3)N4)CC2C)c1 (configuration not stated) | 20 | -7 | -32 | -2 | . | . | . | .
Cn1c(-c2ccc3c(c2)OCO3)cc(=O)c2ccccc21 | 5 | -1 | -8 | 0 | . | . | . | .
N=c1c(S(=O)(=O)c2ccc(Cl)cc2)cc2c(=O)n3ccccc3nc2n1C1CCCCC1 | 0 | -4 | 1 | 0 | . | . | . | .
COCCn1c(N)c(Sc2ccc(Cl)cc2)c(=O)[nH]c1=O | 3 | -2 | -4 | -1 | . | . | . | .
CCN1CCN(c2nn3c(=O)c4ccccc4nc3c3ccccc23)CC1 | 0 | -2 | 17 | 18* | -2 | 4 | -2 | 30*
Cc1ccc(-n2c(-c3nn(C)c(C)c3Cl)n[nH]c2=S)cc1 | 0 | -4 | -19 | 19* | -4 | 54* | -8 | 36*
CC1CCCc2sc3nc(NCc4ccco4)n4ncnc4c3c21 (configuration not stated) | -1 | -1 | -8 | -1 | . | . | . | .
Cc1ccc(-c2n[nH]c(=S)n2Cc2ccccc2)cc1 | 12 | 0 | -22 | 12* | -3 | 29* | -10 | 16*
CCOC(=O)C[N+]1(C)CCN(C(C)=O)CC1 | -2 | -1 | 3 | 0 | . | . | . | .
Cc1cc(C)c(S(=O)(=O)Nc2ccc(O)c(Sc3ncn[nH]3)c2)cc1C | 4 | -3 | -23 | -4 | . | . | . | .
Cc1ccc(O)c(Nc2nc(-c3ccccc3)nc3ccccc23)c1 | -19 | -2 | 7 | 0 | . | . | . | .
CC(C)=CC(=O)OCC(=O)NC1CCCc2ccccc21 (configuration not stated) | -1 | -2 | -12 | -2 | . | . | . | .
C/C(Cl)=C/Cn1c(NCCCn2ccnc2)nc2c1c(=O)[nH]c(=O)n2C | -3 | -3 | -2 | 22* | -4 | -6 | -4 | 45*
CCc1ccc2nc3nc(C)cc(C)c3c(N)c2c1 | 3 | -2 | 12 | 23* | -1 | -8 | -3 | 41*
